BindingDB's records for doi:10.1021/jm9802620 (University of Washington, 1998)

Legend:
[1] = target: Glyceraldehyde-3-phosphate dehydrogenase (GAPDH); assay: Inhibitory activity measured for Glyceraldehyde-3-phosphate dehydrogenase (GAPDH) in Leishmania. mexicana
Method in brief: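 Recombinant glycosomal GAPDH of L. mexicana, T. cruzi or T. brucei; human enzyme from erythrocytes. NADH formation followed at 340 nm, 21 °C, in 0.1 M triethanolamine-HCl pH 7.6 with DTT, NaN3, MgSO4, EDTA, 10 mM K2HPO4, 0.8 mM glyceraldehyde-3-phosphate, 0.19 mM NAD+, 5% DMSO. Reaction started with enzyme. IC50 from 0–1 min initial rates at ≥5 inhibitor levels versus DMSO control.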

[2] = target: Glyceraldehyde-3-phosphate dehydrogenase (GAPDH); assay: Inhibitory activity was measured for Glyceraldehyde-3-phosphate dehydrogenase (GAPDH) in Leishmania. mexicana.

| IC50 [1] | IC50 [2] | Compound |
| --- | --- | --- |
| 0.36 mM |  | OC[C@H]1OC(n2cnc3c(N[C@@H]4CCCc5ccccc54)ncnc32)[C@H](O)[C@@H]1O (stereo not given in full) |
| 0.7 mM |  | Cc1cccc(CNc2ncnc3c2ncn3C2O[C@H](CO)[C@@H](O)[C@H]2O)c1 (stereo not given in full) |
|  | 3.7 mM | CC(C)CCNc1ncnc2c1ncn2C1O[C@H](CO)[C@@H](O)[C@H]1O (stereo not given in full) |
| > 5 mM |  | CC(C)=CCNc1ncnc2c1ncn2C1O[C@H](CO)[C@@H](O)[C@H]1O (stereo not given in full) |
| 3.1 mM |  | Nc1ccc(CNc2ncnc3c2ncn3C2O[C@H](CO)[C@@H](O)[C@H]2O)cc1 (stereo not given in full) |
